For one series, the system named is SH-SY5Y. Put plainly: Anticancer activity against human SH-SY5Y cells assessed as reduction in cell viability incubated for 48 hrs by resazurin dye based fluorescence assay. It counts as functional. The procedure, abridged:
(§1)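 Cells seeded at 1×10^4 cells/well in DMEM/Ham's F12 (1:1, L-glutamine, 15 mM HEPES) with 10% FBS, 37°C, 5% CO2. Compounds in DMSO, 50 μM then two-fold over 8 further dilutions to 0.195 μM; 0.5% DMSO final. 48 h exposure. Resazurin 0.0125 mg/ml final, read 3 h (HT1080) or 8 h (SH-SY5Y, SK-N-AS) at Ex 544/Em 590 nm. Inhibition relative to DMSO control; triplicates, ≥2 experiments.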
A general note: Alamar Blue is a resazurin reagent that responds to reducing activity.

The subject of a further series is HT-1080. In words: Anticancer activity against human HT-1080 cells assessed as reduction in cell viability incubated for 48 hrs by resazurin dye based fluorescence assay. As to conditions: HT-1080, 48 h. It counts as functional. The procedure, abridged:
as §1

In a further series the test system is SK-N-AS. In words: Anticancer activity against human SK-N-AS cells assessed as reduction in cell viability incubated for 48 hrs by resazurin dye based fluorescence assay. In kind it is functional. The procedure, abridged:
as §1

In series [1] the target is Cathepsin D (Homo sapiens) (UniProt P07339). Put plainly: Inhibition of cathepsin D (unknown origin) using MCA labelled GKPILFFRLK(Dnp)-D-R-NH as substrate at 200 uM preincubated for 15 mins followed by substrate addition and measured after 2 hrs by fluorometer analysis. As to conditions: time 135.0 min.
Sequence of Cathepsin D (Homo sapiens) (P07339 65-162 limits assumed): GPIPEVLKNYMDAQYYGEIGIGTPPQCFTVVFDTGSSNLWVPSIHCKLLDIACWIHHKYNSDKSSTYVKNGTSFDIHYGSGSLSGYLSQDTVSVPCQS
Sequence of Cathepsin D (Homo sapiens) (P07339 169-412 limits assumed): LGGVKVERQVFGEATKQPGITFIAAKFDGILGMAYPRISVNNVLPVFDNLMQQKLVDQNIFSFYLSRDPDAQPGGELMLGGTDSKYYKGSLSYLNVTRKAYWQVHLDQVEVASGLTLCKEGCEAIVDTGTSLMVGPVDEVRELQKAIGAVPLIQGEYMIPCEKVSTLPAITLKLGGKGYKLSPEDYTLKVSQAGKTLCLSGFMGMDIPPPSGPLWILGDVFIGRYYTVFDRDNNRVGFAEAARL
Series [2] in a line: Cytotoxicity against African green monkey Vero 76 cells assessed as reduction in cell viability. It counts as toxicity, cell-based. As to conditions: African green monkey (Chlorocebus sabaeus).
Series [3] in a line: Cytotoxicity against human HeLa cells assessed as reduction in cell viability incubated for 48 hrs by CellTiter Glo assay. It counts as toxicity, cell-based. A general note: ATP-based viability assays read luminescence as a measure of living cells.
A short description of series [4]: Cytotoxicity against human A549-ACE2 cells expressing ACE2 assessed as reduction in cell viability by CytoTox-Glo assay. It counts as toxicity, cell-based.
In series [5] the target is Calcium/calmodulin-dependent protein kinase type 1 (Homo sapiens) (UniProt Q14012). In words: Inhibition of CAMK1 (unknown origin) at 1 uM by Adapta assay.
Sequence of Calcium/calmodulin-dependent protein kinase type 1 (Homo sapiens) (Q14012 whole entry, looked up): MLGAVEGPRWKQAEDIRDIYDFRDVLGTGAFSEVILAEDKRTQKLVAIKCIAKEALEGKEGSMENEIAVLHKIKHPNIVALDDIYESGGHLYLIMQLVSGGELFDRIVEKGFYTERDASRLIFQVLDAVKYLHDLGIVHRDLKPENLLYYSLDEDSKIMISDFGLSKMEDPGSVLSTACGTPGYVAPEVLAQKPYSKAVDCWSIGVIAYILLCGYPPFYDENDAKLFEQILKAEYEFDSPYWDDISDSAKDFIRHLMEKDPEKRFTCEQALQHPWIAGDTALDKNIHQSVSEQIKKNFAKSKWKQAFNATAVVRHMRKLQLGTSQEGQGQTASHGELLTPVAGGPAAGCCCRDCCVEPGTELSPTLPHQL
Series [6] concerns the target Maternal embryonic leucine zipper kinase (Homo sapiens) (UniProt Q14680). In words: Inhibition of MELK (unknown origin) at 1 uM by Adapta assay.

Data on ten molecules can be found in ChEMBL document CHEMBL5214971, “Multiple approaches to repurposing drugs for neuroblastoma” (Bioorg Med Chem, 2022).

A value given as a limit tells only on which side of the number the result lay.

Sequence of Maternal embryonic leucine zipper kinase (Homo sapiens) (Q14680 whole entry, looked up): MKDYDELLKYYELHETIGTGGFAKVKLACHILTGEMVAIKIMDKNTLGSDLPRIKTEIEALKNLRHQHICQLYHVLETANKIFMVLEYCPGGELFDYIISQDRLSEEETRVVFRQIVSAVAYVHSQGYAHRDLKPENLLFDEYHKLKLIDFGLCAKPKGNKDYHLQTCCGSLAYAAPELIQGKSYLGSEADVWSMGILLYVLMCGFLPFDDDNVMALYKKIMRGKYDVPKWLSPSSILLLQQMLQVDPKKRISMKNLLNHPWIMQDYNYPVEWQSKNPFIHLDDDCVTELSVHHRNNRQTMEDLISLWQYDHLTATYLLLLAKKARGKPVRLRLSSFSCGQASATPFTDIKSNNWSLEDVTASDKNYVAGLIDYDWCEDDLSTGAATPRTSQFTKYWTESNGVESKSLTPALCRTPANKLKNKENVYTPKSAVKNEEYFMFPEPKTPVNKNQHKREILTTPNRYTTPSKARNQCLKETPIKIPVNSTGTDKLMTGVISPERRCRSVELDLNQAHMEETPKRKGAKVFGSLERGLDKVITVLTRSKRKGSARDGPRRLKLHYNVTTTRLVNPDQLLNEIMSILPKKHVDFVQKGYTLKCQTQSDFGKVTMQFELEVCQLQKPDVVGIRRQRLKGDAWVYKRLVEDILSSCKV

For the molecule `CCN(CC)CCCC(C)Nc1c2ccc(Cl)cc2nc2ccc(OC)cc12` (centres undefined) [QUINACRINE], the IC50 (commonly the concentration needed to halve the response being measured) with SH-SY5Y turned out to be 8.57 µM; with HT-1080, 29 µM.

For `CN1CCN(c2ccc(C(=O)Nc3n[nH]c4ccc(Cc5cc(F)cc(F)c5)cc34)c(NC3CCOCC3)c2)CC1` [ENTRECTINIB], the figures for the IC50 in the series on SH-SY5Y and with SK-N-AS were 1.6 µM and 4.47 µM, respectively.

In the case of `O=C(Nc1ccc([N+](=O)[O-])cc1Cl)c1cc(Cl)ccc1O` [NICLOSAMIDE], the values for the IC50 with SH-SY5Y and in the series on SK-N-AS were 0.87 µM and 2.33 µM, respectively.

In the case of `COc1ccc2nc3cc(Cl)ccc3c(Nc3cc(CN(C)C)c(O)c(CN(C)C)c3)c2c1`, the figures for the half-inhibitory concentration (IC50) in the series with SH-SY5Y, with SK-N-AS and in the series with HT-1080 were 3.41 µM, 5.4 µM and 6.09 µM, respectively.

Turning to `COc1ccc2nc3cc(Cl)ccc3c(Nc3ccc(O)c(CN4CCCC4)c3)c2c1`, the IC50 with SH-SY5Y turned out to be 1.2 µM; in the series with SK-N-AS, 3.86 µM; in the series with HT-1080, 3.6 µM.

On to `COc1ccc2nc3cc(Cl)ccc3c(Nc3cc(CN4CCCC4)c(O)c(CN4CCCC4)c3)c2c1`, for which the results for the IC50 in the series on SH-SY5Y and with HT-1080 were 9.7 µM and 13.8 µM, respectively.

Turning to `COc1ccc2nc3cc(Cl)ccc3c(Nc3cc(CN4CCCC4)c(O)c(CN4CCCC4)c3)c2n1` [PYRONARIDINE], the IC50 in the series with SH-SY5Y was 1.7 µM; with SK-N-AS, 3.45 µM; with HT-1080, 4.23 µM; in series [2], 1.3 µM; in [4], greater than 10 µM. For the same molecule, the inhibition (usually the change of the read-out against control, counted positive when it falls) in series [1] is greater than 50%; in series [5], 35%; in series [6], 31%. Moreover, in series [3], the concentration for half-maximal inhibition (IC50) at 48 h was 3.1 µM.

For the molecule `Cc1ccc(S(=O)(=O)/C=C/C#N)cc1`, the concentration for half-maximal inhibition (IC50) amounted to 0.85 µM with SH-SY5Y and 1.23 µM in the series on SK-N-AS.

Take `CCCCCCCCc1ccc(CCC(N)(CO)CO)cc1` [FINGOLIMOD]: the IC50 stood at 4.71 µM in the series with SH-SY5Y and 6.11 µM in the series with SK-N-AS.

In the case of `C[C@@H](Oc1cc(-c2cnn(C3CCNCC3)c2)cnc1N)c1c(Cl)ccc(F)c1Cl` [CRIZOTINIB], the IC50 with SH-SY5Y is 0.92 µM; in the series with SK-N-AS it was 12.1 µM.
